Measured values: ChEMBL document CHEMBL1137539, “Synthesis and in vitro evaluation of 5-arylidene-3-hydroxyalkyl-2-phenylimino-4-thiazolidinones with antidegenerative activity on human chondrocyte cultures” (Bioorg Med Chem, 2007)
Calls of active or inactive are those of the source. The rule behind the calls is not given here.

Key:
Homo sapiens [1] = species on record: Homo sapiens; experiment: Inhibition of IL1-beta induced PGE2 production in human articular chondrocytes at 10 ug/ml to 100 ug/ml; assay type: functional, cell-based
Outline: (§1)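 Human articular chondrocytes came from cartilage taken at femoral neck fracture surgery and were isolated by enzymatic digestion. After 24 h in culture they were exposed to compound (10, 50, 100 µg/mL) with IL-1β (10 ng/mL). Supernatant was collected at 120 h and PGE2 was quantified by enzyme immunoassay (detection limit 1 pg/mL). Values are means with SEM.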

Homo sapiens [2] = species on record: Homo sapiens; experiment: Inhibition of IL1-beta induced nitrite production in human articular chondrocytes at 100 ug/ml after 120 hrs; assay type: functional, cell-based
Homo sapiens [3] = species on record: Homo sapiens; experiment: Inhibition of IL1-beta induced nitrite production in human articular chondrocytes at 50 ug/ml after 120 hrs; assay type: functional, cell-based
Homo sapiens [4] = species on record: Homo sapiens; experiment: Inhibition of IL1-beta induced nitrite production in human articular chondrocytes at 10 ug/ml after 120 hrs; assay type: functional, cell-based
[5] = Inhibition of IL1-beta induced PGE2 production in human articular chondrocytes at 100 ug/ml; assay type: functional; outline: as §1
Homo sapiens [6] = species on record: Homo sapiens; experiment: Inhibition of IL1-beta induced glycosaminoglycans depletion in human articular chondrocytes 10 ug/ml to 100 ug/ml; assay type: functional, cell-based
Outline: (§2)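 Cartilage from femoral neck fracture patients was digested enzymatically to give chondrocytes. After 24 h the cells received compound at 10, 50 and 100 µg/mL together with IL-1β at 10 ng/mL. Total GAGs released into the medium were measured at 120 h and expressed as µg/mL, mean with SEM.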

[7] = Toxicity in human articular chondrocytes assessed as reduction of tetrazolium salt metabolism after 120 hrs by MTT assay; assay type: cell-based
Outline: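 Enzymatically isolated human articular chondrocytes were treated with compound (10, 50, 100 µg/mL) plus IL-1β (10 ng/mL). Viability was measured at 120 h by MTT cleavage by mitochondrial dehydrogenases and read as absorbance, mean with SEM.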

[8] = Inhibition of IL1-beta induced MMP3 secretion in human articular chondrocytes at 100 ug/ml; assay type: functional
Outline: (§3)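 Chondrocytes were isolated from human articular cartilage taken at femoral neck fracture surgery, by sequential hyaluronidase, pronase and collagenase digestion, then cultured. After 24 h they were treated with test compound (10, 50 and 100 µg/mL) plus IL-1β (10 ng/mL). Supernatants were collected at 120 h and MMP-3 was measured by ELISA (detection limit 1 ng/mL). Values are means with SEM.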

[9] = Inhibition of IL1-beta induced glycosaminoglycans depletion in human articular chondrocytes at 100 ug/ml; assay type: functional; outline: as §2
Homo sapiens [10] = species on record: Homo sapiens; experiment: Inhibition of IL1-beta induced MMP3 secretion in human articular chondrocytes at 10 ug/ml to 100 ug/ml; assay type: functional, cell-based; outline: as §3

SMILES	Activity (Homo sapiens [1])	Activity (Homo sapiens [2])	Activity (Homo sapiens [3])	Activity (Homo sapiens [4])	Activity [5] [ng/mL]	Activity (Homo sapiens [6])	Activity [7]	Activity [8] [ng/mL]	Activity [9] [ng/mL]	Activity (Homo sapiens [10])
CCCN1C(=O)/C(=C/c2cccc(OC)c2)S/C1=N\c1ccccc1	Active	Active	Active	Active	–	–	–	–	–	–
CS(=O)(=O)c1ccc(/C=C2\S/C(=N\c3ccccc3)N(CCCO)C2=O)cc1	–	Active	Active	Active	53.22	Active	Non-toxic	–	–	–
O=C1/C(=C/c2ccc(Cl)cc2)S/C(=N\c2ccccc2)N1CCCO	Active	Active	Active	Active	–	Active	Non-toxic	–	–	–
COc1ccc(/C=C2\S/C(=N\c3ccccc3)N(CCO)C2=O)cc1	Active	Active	Active	Active	–	Active	Non-toxic	–	–	–
COc1cccc(/C=C2\S/C(=N\c3ccccc3)N(CCO)C2=O)c1	Active	Active	Active	Active	–	Active	Non-toxic	–	–	–
COc1ccc2c(c1)c(CC(=O)O)c(C)n2C(=O)c1ccc(Cl)cc1 [INDOMETHACIN]	–	–	–	–	–	–	–	62.64	–	–
CS(=O)(=O)c1ccc(/C=C2\S/C(=N\c3ccccc3)N(CCO)C2=O)cc1	Active	Active	Active	Active	–	Active	Non-toxic	–	–	–
O=C1/C(=C/c2ccc(Cl)cc2)S/C(=N\c2ccccc2)N1CCO	Active	Active	Active	Active	–	Active	Non-toxic	–	–	–
CSc1ccc(/C=C2\S/C(=N\c3ccccc3)N(CCO)C2=O)cc1	Active	Active	Active	Active	–	–	Non-toxic	–	339000	–
CSc1ccc(/C=C2\S/C(=N\c3ccccc3)N(CCCO)C2=O)cc1	Active	Active	Active	Active	–	Active	Non-toxic	–	–	–
COc1ccc(/C=C2\S/C(=N\c3ccccc3)N(CCCO)C2=O)cc1	Active	Active	Active	Active	–	Active	Non-toxic	–	–	Active
COc1cccc(/C=C2\S/C(=N\c3ccccc3)N(CCCO)C2=O)c1	Active	Active	Active	Active	–	Active	Non-toxic	–	–	–
